Source: PubChem (SRMLSC)
The sample as a whole holds a higher share of hits than the screen did.
HCT116 PTEN-null – growth suppression of PTEN-null HCT116, primary screen, cell-based, CellTiter-Glo | 1.2% of 140,000 active | viability, % at 10 µM | HCT116 PTEN-null viability, 60 h; hits give low values;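 active = viability at or below a set limit, 4 SD under the median of all tested compounds, cut at about 3.7% in these data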;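 also: PTEN knockout HCT116 line with beta catenin targeted HCT116 as companion control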
H69AR growth 86K – proliferation blockers of H69AR lung cancer cells, primary screen, cell-based, human, 86K library; AID 598, 2007; 6% of 85,000 active; H69AR lung tumor viability, ATP luminescence, 72 h; hits give low values; viability, % at 10 µM;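 active = viability at or below 40%; inactive = viability above 40%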;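 also: multidrug resistant small cell line overexpressing MRP-1 efflux transporter; 100% = mean luminescence of untreated control wells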
bCat KO growth – primary screen for growth suppressors in beta-catenin knockout HCT116 cells (colon tumor, human); 1.5% of 140,000 active; AID 818, 2007; HCT116 beta-catenin knockout viability, CellTiter-Glo, 60 h; hits give low values; viability, % at 10 µM;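 active = viability at or under a set limit, the compound median less 4 SD, cut at about 6% in these data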;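 also: 0% = Hyamine 1622 control at 20 µM and 100% = untreated cell control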
Lung fibro prol – antiproliferative effect on LL 47 fibroblasts – human, LL 47 cells, CellTiter-Glo luminescence, primary screen. LL 47 human lung fibroblast viability, ATP luminescence; hits give low values. viability, % at 10 µM. 1.1% of 85,000 active. AID 719, 2007;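 active = viability at or below 50% in the single dose screen; inactive = viability above 50%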;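 also: compound exposure lasted 72 h before the ATP readout; 100% = median luminescence of untreated cell-only wells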
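Times – overnight cell rest, 72 h compound treatment at 37 °C · Test system – human lung fibroblast line LL 47, low passage · Amount – 1,150 cells in each well · Controls – cell-only wells, no compound · Doses – 0.1% DMSO in all compound wells · Measured by – CellTiter-Glo luminescence · Buffer or medium – IMEM plus 15% FBS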
HUVEC inhibit – inhibitors of HUVEC proliferation, primary screen, cell-based, 384-well. 1.1% of 86,000 active. viability, % at 10 µM (by protocol). CellTiter-Glo luminescence, 72 h; hits give low values. AID 648, 2007;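 active = viability at or below 30%; inactive = viability above 30%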;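 also: 100% = median luminescence of DMSO-only cell control wells on each plate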
* marks the source's active call; other numbers are inactive results; . = no result shown.

SMILES | HCT116 PTEN-null | H69AR growth 86K | bCat KO growth | Lung fibro prol | HUVEC inhibit
CCCCCCCCCCCCCCCC[n+]1cccc(C(=O)N(CC)CC)c1 | 1.5* | . | 1.5* | . | .
C[C@](N)(Cc1ccc(O)c(O)c1)C(=O)O | 18 | 94 | 6.1* | 100 | 103
CC(=O)/C(=N/Nc1ccccc1)Sc1nnc(C(O)c2ccccc2)n1-c1ccccc1 (stereo not drawn) | 106 | . | 89 | . | .
CCN(CC)CC(=O)Nc1c(C)cc(C)cc1C | 84 | . | 85 | 105 | 96
COc1ccc(S(=O)(=O)Cc2ccc(C(=O)N3CCN(c4cccc(C)c4C)CC3)o2)cc1 | 14 | 23* | 12 | 71 | 53
CN1CCN(CCCN2c3ccccc3Sc3ccc(C(F)(F)F)cc32)CC1 | 1.5* | 0.6* | 1.7* | 62 | 2.4*
CCn1c(=O)cc(SCC(=O)Nc2ccc(OC)c(OC)c2)c2ccccc21 | 83 | 78 | 70 | 102 | 86
C[n+]1ccn(CC(=O)c2ccc(Cl)cc2)c1 | 92 | . | 97 | . | .
COc1cc(-c2ncc3ccccn23)cc(OC)c1OC | 90 | . | 84 | . | .
COc1cc2c(cc1NC(=O)Cc1ccc(C)cc1)oc1ccccc12 | 96 | . | 95 | . | .
O=C(C[n+]1cc2ccccc2c2ccccc21)c1ccccc1 | 48 | . | 34 | . | .
CCN(CC)S(=O)(=O)c1ccc(-c2nnc(SCC(=O)Nc3nc(C)cs3)o2)cc1 | 62 | 72 | 61 | 62 | 88
CCn1c(=O)cc(SCC(=O)Nc2ccc(Cl)cc2)c2ccccc21 | 82 | 17* | 87 | 87 | 82
N#Cc1c(N)oc(-c2ccc3c(c2)OCO3)c1-c1ccc2c(c1)OCO2 | 26 | 22* | 39 | 99 | 96
CN(C)S(=O)(=O)c1cccc(NC(=O)COC(=O)c2cccc(S(=O)(=O)N3CCc4ccccc4C3)c2)c1 | 0.2* | . | 0.7* | . | .
O=C(c1ccco1)N1CCN(CCCCOc2ccc(F)cc2)CC1 | 98 | . | 96 | . | .
NC(=O)c1cc(-c2ccccc2)nc(N2CCOCC2)n1 | 67 | 64 | 69 | 71 | 57
CC(NC(=O)COC(=O)/C=C/c1cccc(C(F)(F)F)c1)c1ccccc1 (stereo not drawn) | 102 | . | 106 | . | .
Cc1ccc(C(=O)NCCCc2ccccc2)s1 | 101 | . | 101 | . | .
CCOC(=O)c1sc(-c2ccccc2)cc1NC(=O)Nc1ccc([N+](=O)[O-])cc1 | 5 | . | 10 | . | .
CCOC(=O)c1c(-c2ccc(C)o2)csc1NC(=O)CSc1nncs1 | 92 | 31* | 100 | 97 | 89
CCN(CC)c1ccc(NC(=O)CC2Oc3ccccc3NC2=O)c(C)c1 (stereo not drawn) | 65 | 25* | 71 | 87 | 78
CCCC(C)NC(=O)c1ccc(OCc2ccc(Cl)cc2)c(OC)c1 (stereo not drawn) | 74 | . | 82 | . | .
CCC1Oc2ccc(C)cc2N(CC(=O)N(Cc2ccc3c(c2)OCO3)CC2CCCO2)C1=O (stereo not drawn) | 70 | 50 | 79 | 104 | 96
Cc1nc2c(c(C)c1C#N)C(=O)c1ccccc1-2 | 91 | . | 86 | . | .
SMILES | HCT116 PTEN-null | H69AR growth 86K | bCat KO growth | Lung fibro prol | HUVEC inhibit
CCOC(=O)c1c(NC(=O)Cc2cccs2)sc(C(=O)NC2CCCC2)c1C | 85 | 28* | 84 | 75 | 50
O=C(O)c1ccc(Cl)c(S(=O)(=O)NCc2ccco2)c1 | 102 | 91 | 99 | 98 | 106
COc1ccc(CNC(=O)c2ccc(-c3ccccc3)cc2)cc1 | 96 | . | 102 | . | .
CCOc1ccc(-c2nnc(Nc3ccc(OC)c(C(=O)N4CCCCC4)c3)c3ccccc23)cc1 | 46 | . | 56 | . | .
CCOC(=O)c1[nH]c(C)c(/C(O)=C2\C(=O)C(=O)N(CCN3CCOCC3)C2c2cccs2)c1C (stereo not drawn) | 32 | 33* | 37 | 91 | 60
Cc1c(NC(=O)Cn2ccc([N+](=O)[O-])n2)c(=O)n(-c2ccccc2)n1C | 102 | . | 93 | . | .
Cc1ccc(NC(=S)NC(NC(=O)c2ccccc2C)C(Cl)(Cl)Cl)c(C)c1 (stereo not drawn) | 57 | . | 65 | . | .
CSc1nc(C)cc(SCC(=O)N/N=C/c2ccccc2)n1 | 107 | . | 95 | . | .
O=C(NCc1ccco1)C1CCN(C(=O)c2cc3sccc3n2Cc2ccc(Cl)cc2)CC1 | 5 | 65 | 5.7* | 89 | 88
N#Cc1ccc(C(=O)Nc2cccc3ncccc23)c(F)c1 | 92 | . | 90 | . | .
COC(=O)C1(C(F)(F)F)N=C2Sc3ccccc3N2C(N2CCOCC2)=N1 (stereo not drawn) | 17 | 94 | 4.7* | 103 | 99
CC1(c2ccc(Cl)cc2Cl)OCC(Cn2ccnc2)O1 (stereo not drawn) | 57 | 34* | 71 | 95 | 83
CCOc1c(OC(C)=O)ccc(/C=C/c2ccc3cccc(OC(C)=O)c3n2)c1[N+](=O)[O-] | 3.2* | . | 1.5* | . | .
O=S(=O)(CCSc1nc2ccccc2o1)c1nc2ccccc2s1 | 3.5* | 95 | 5.1* | 6.2* | 12*
O=C(NCC(c1cccs1)N1CCOCC1)c1ccc(Cl)s1 (stereo not drawn) | 21 | 18* | 16 | 64 | 82
Cc1ccc(-c2cc(-c3ccccc3[N+](=O)[O-])[nH]n2)c(O)c1 | 65 | . | 57 | . | .
O=C(Nc1nnc(-c2ccc(F)cc2)o1)c1cc(Cl)sc1Cl | 6 | . | 12 | . | .
CN1C(=O)C(O)(CC(=O)c2ccccc2O)c2cc(Br)ccc21 (stereo not drawn) | 22 | 20* | 30 | 77 | 55
CSc1nc2c(cnn2-c2ccc(C)c(C)c2)c(=O)[nH]1 | 5 | 20* | 19 | 100 | 38
O=C(Nc1cccc(S(=O)(=O)N2CCCCC2)c1)Nc1ccc(Cl)cc1Cl | 1.4* | . | 1.5* | . | .
Cc1nc2ccc(S(=O)(=O)Nc3ccccc3C)cc2s1 | 56 | 33* | 56 | 91 | 67
Cc1ccc(NC(=O)CSc2nnc(Cn3c(=O)sc4ccccc43)n2C)cc1 | 95 | 91 | 92 | 92 | 89
COC(=O)C1=C(C)NC(=O)/C1=C\c1cc(C)n(-c2c(C)cccc2C)c1C | 69 | 46 | 76 | 60 | 27*
O=C(CSc1nc(-c2ccco2)cc(C(F)(F)F)n1)Nc1cccnc1 | 65 | 21* | 68 | 85 | 69
COCCCn1c2nc3ccccc3nc2c2c(=O)n(Cc3ccccc3Cl)cnc21 | . | 3.2* | . | 69 | 27*
SMILES | HCT116 PTEN-null | H69AR growth 86K | bCat KO growth | Lung fibro prol | HUVEC inhibit
COc1cc2cc(C(c3nnnn3C(C)(C)C)N3CCc4ccccc43)c(=O)[nH]c2cc1OC (stereo not drawn) | 61 | 78 | 75 | 98 | 100
COc1ccc(CC(=O)Nc2ccc(-c3noc(-c4ccccc4OC)n3)cc2)cc1 | 91 | 17* | 95 | 66 | 26*
COC(=O)c1sc(N)c(C(=O)OC)c1COC(=O)c1c(C)noc1C | 22 | 19* | 24 | 54 | 67
Cc1cc(C)n(CC(O)COc2ccc(OCC(O)Cn3nc(C)cc3C)cc2)n1 (stereo not drawn) | . | 77 | . | 100 | 102
CCc1cccc(NC(=O)CSC2=NS(=O)(=O)c3ccccc32)c1 | 87 | 3.5* | 83 | 50* | 50
COc1cccc2cc(C(=O)NCc3ccco3)c(=Nc3ccc(C(=O)O)cc3)oc12 | 49 | 12* | 67 | 85 | 78
